Measured values as given in ChEMBL document CHEMBL2069237, “3-Hydroxy-3-methylglutaryl flavonol glycosides from Oxytropis falcata” (2012).

Each compound was assayed on RAW264.7 (assay: Antiinflammatory activity in mouse RAW264.7 cells assessed as inhibition of lipopolysaccharide-induced nitric oxide production at 50 uM pre-incubated for 4 hrs before LPS challenge for 24 hrs by Griess assay).
Assay type: functional
In short: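 RAW 264.7 murine macrophages grown in DMEM with 10% FBS, 2 mmol/L L-glutamine, penicillin/streptomycin, 37 °C, 5% CO2. Cells (5 × 10^5/mL) preincubated 8 h, given compound at 10 or 50 μM for 4 h, then LPS (final 1 μg/mL) for 24 h. Nitrite in supernatant measured by Griess reagent, absorbance 570 nm, against sodium nitrite standard; expressed as % inhibition.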
Compound `CC1O[C@@H](OC[C@H]2O[C@@H](Oc3c(-c4ccc(O)cc4)oc4cc(O)cc(O)c4c3=O)C(O[C@@H]3O[C@H](C)[C@H](O)C(O)C3O)C(O)[C@H]2O)C(O)[C@@H](O)[C@H]1O` (stereo partly specified) [MAURITIANIN] has an inhibition at 50 µM of less than 5%. In the case of `C[C@@H]1O[C@@H](OC[C@H]2O[C@@H](Oc3c(-c4ccc(O)cc4)oc4cc(O)cc(O)c4c3=O)[C@H](O)[C@@H](O)[C@H]2O)[C@H](O)[C@H](O)[C@H]1O`, the inhibition at 50 µM is reported as less than 5%. With `C[C@@H]1O[C@@H](OC[C@H]2O[C@@H](Oc3c(-c4ccc(O)cc4)oc4cc(O[C@@H]5O[C@@H](C)[C@H](O)[C@@H](O)[C@H]5O)cc(O)c4c3=O)[C@H](O)[C@@H](O)[C@@H]2O)[C@H](O)[C@H](O)[C@H]1O` the inhibition at 50 µM was less than 5%. For `COc1cc(O)c2c(=O)c(O[C@@H]3O[C@H](CO)[C@H](O)[C@H](OC(=O)C[C@@](C)(O)CC(=O)O)[C@H]3O[C@@H]3O[C@@H](C)[C@H](O)[C@@H](O)[C@H]3O)c(-c3ccc(O)cc3)oc2c1` [OXYTROFLAVOSIDE B], the inhibition at 50 µM was less than 5%. `COc1cc(O)c2c(=O)c(O[C@@H]3O[C@H](COC(=O)C[C@@](C)(O)CC(=O)O)[C@H](O)[C@H](O)[C@H]3O)c(-c3ccc(O[C@@H]4O[C@H](CO)[C@@H](O)[C@H](O)[C@H]4O)cc3)oc2c1` [OXYTROFLAVOSIDE E] gave an inhibition at 50 µM of less than 5%. `COc1cc(O)c2c(=O)c(O[C@@H]3O[C@H](COC(=O)C[C@@](C)(O)CC(=O)O)[C@H](O)[C@H](O)[C@H]3O)c(-c3ccc(O)cc3)oc2c1` [OXYTROFLAVOSIDE D] was tested, and the inhibition at 50 µM was less than 5%. In the case of `O=C(/C=C/c1ccccc1)c1ccc(O)cc1O` [2',4'-DIHYDROXYCHALCONE], the inhibition at 50 µM is reported as 40.1%. With `COc1cc(O)c2c(=O)c(O[C@@H]3O[C@H](CO)[C@H](OC(=O)C[C@@](C)(O)CC(=O)O)[C@H](O)[C@H]3O[C@@H]3O[C@@H](C)[C@H](O)[C@@H](O)[C@H]3O)c(-c3ccc(O)cc3)oc2c1` [OXYTROFLAVOSIDE C] the inhibition at 50 µM was less than 5%. `COc1cc(O)c2c(=O)c(O[C@@H]3O[C@H](CO[C@@H]4O[C@@H](C)[C@H](O)[C@@H](O)[C@H]4O)[C@H](O)[C@H](O)[C@H]3O[C@@H]3O[C@@H](C)[C@H](O)[C@@H](O)[C@H]3O)c(-c3ccc(O)cc3)oc2c1` [OXYTROFLAVOSIDE G] showed an inhibition at 50 µM of less than 5%. `COc1cc(O)c2c(=O)c(O[C@@H]3O[C@H](COC(=O)C[C@@](C)(O)CC(=O)O)[C@H](O)[C@H](O)[C@H]3O[C@@H]3O[C@@H](C)[C@H](O)[C@@H](O)[C@H]3O)c(-c3ccc(O)cc3)oc2c1` [OXYTROFLAVOSIDE A] gave an inhibition at 50 µM of less than 5%. For `COc1cc(O)c2c(=O)c(O[C@@H]3O[C@H](CO)[C@H](O)[C@H](O)[C@H]3O[C@@H]3O[C@@H](C)[C@H](O)[C@@H](O)[C@H]3O)c(-c3ccc(O)cc3)oc2c1` [OXYTROFLAVOSIDE F], the inhibition at 50 µM was less than 5%.
